The results in this text go back to ChEMBL document CHEMBL3784960, “New 4-Functionalized Glutamate Analogues Are Selective Agonists at Metabotropic Glutamate Receptor Subtype 2 or Selective Agonists at Metabotropic Glutamate Receptor Group III” (J Med Chem, 2016).

SMILES strings stand for the structures. pEC50, pIC50, pKi: −log10 of the molar value. Active and inactive are the calls of the source. The rule behind the calls is not given here. Where only a bound is given, the exact number is not on record here.

The target in experiment [1] is T1, Metabotropic glutamate receptor 1 (Rattus norvegicus, UniProt P23385). Put plainly: Agonist activity at rat mGlu1 receptor expressed in HEK293 cells by intracellular Ca2+ mobilization assay. Format: functional, cell-based.
Experiment [2] addresses T2, Metabotropic glutamate receptor 3 (Rattus norvegicus, UniProt P31422). The experiment in a line: Agonist activity at rat mGlu3 receptor expressed in HEK293 cells by [35S]GTP-gamma binding assay. Format: cell-based.
For experiment [3], the target named is T3, Metabotropic glutamate receptor 5 (Rattus norvegicus, UniProt P31424). The experiment in a line: Agonist activity at rat mGlu5 receptor expressed in HEK293 cells by intracellular Ca2+ mobilization assay. Format: functional, cell-based.
The target in experiment [4] is Metabotropic glutamate receptor 7 (Homo sapiens, UniProt Q14831). Put plainly: Agonist activity at human mGlu7 receptor expressed in HEK293 assessed as inhibition of forskolin stimulated cAMP production. Format: functional, cell-based.
In experiment [5] the target is T4, Metabotropic glutamate receptor 2 (Rattus norvegicus, UniProt P31421). The experiment in a line: Agonist activity at rat mGlu2 receptor expressed in HEK293 cells by [35S]GTP-gamma binding assay. The note with it: for pEC50: read-out: EC50. It counts as cell-based.
Experiment [6] has as its target T5, Metabotropic glutamate receptor 4 (Rattus norvegicus, UniProt P31423). The experiment in a line: Agonist activity at rat mGlu4 receptor expressed in HEK293 cells assessed as inhibition of forskolin stimulated cAMP production. Format: functional, cell-based.
The target of experiment [7] is Metabotropic glutamate receptor 6 (Rattus norvegicus, UniProt P35349). The experiment in a line: Agonist activity at rat mGlu6 receptor expressed in HEK293 cells assessed as IP1 accumulation by IP-One functional assay. Format: cell-based. Summed up:
(§1)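 HEK293 cells were transiently electroporated with the rat receptor plus a chimeric Gi/Gq protein for PLC coupling and EAAC1. Medium was replaced by Glutamax at least 2 h before agonist. IP1 accumulation was measured by HTRF 24 h post-transfection, at least in duplicate. EC50 ± SEM came from n = 4−6 experiments.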

Experiment [8] deals with Metabotropic glutamate receptor 7 (Rattus norvegicus, UniProt P35400). The experiment in a line: Agonist activity at rat mGlu7 receptor expressed in HEK293 cells assessed as IP1 accumulation by IP-One functional assay. It counts as cell-based. Summed up:
as §1

Experiment [9] deals with Metabotropic glutamate receptor 8 (Rattus norvegicus, UniProt P70579). The experiment in a line: Agonist activity at rat mGlu8 receptor expressed in HEK293 cells assessed as IP1 accumulation by IP-One functional assay. It counts as cell-based. Summed up: as §1
The target of experiment [10] is T6, Excitatory amino acid transporter 2 (Homo sapiens, UniProt P43004). The experiment in a line: Inhibition of human EAAT2 assessed as [3H]Asp uptake.
In experiment [11] the target is T1, Metabotropic glutamate receptor 1. The experiment in a line: Agonist activity at rat mGlu1 receptor expressed in HEK293 cells assessed as IP1 accumulation by IP-One functional assay. Format: cell-based. Summed up: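 Rat group I receptor transiently electroporated into HEK293 with the EAAC1 glutamate transporter; medium switched to Glutamax at least 2 h before stimulation. IP1 was read by HTRF (IP-One kit) 24 h after transfection. Runs were at least in duplicate, with EC50 ± SEM from n = 4−6 experiments.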

Experiment [12] in a line: Displacement of [3H]KA from rat synaptosome KA receptor after 60 mins by microplate scintillation counter analysis.
The target of experiment [13] is T4, Metabotropic glutamate receptor 2. Put plainly: Agonist activity at rat mGlu2 receptor expressed in HEK293 cells assessed as IP1 accumulation by IP-One functional assay. It counts as cell-based. Summed up: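 HEK293 cells were transiently electroporated with the rat receptor plus a chimeric Gi/Gq protein for PLC coupling and EAAC1. Medium was replaced by Glutamax at least 2 h before agonist. IP1 accumulation was measured by HTRF 24 h post-transfection, at least in duplicate.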

Experiment [14] has the same target. The experiment in a line: Agonist activity at rat mGlu2 receptor by FRET based mGlu sensor assay. Summed up: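 Receptor carried an N-terminal SNAP-tag and was transfected into HEK293 cells. At 24 h, surface receptors were labelled for 1 h with 100 nM SNAP-Lumi4-Tb (donor) and 60 nM SNAP Green (acceptor), washed three times, then drug was added. Time-resolved FRET was recorded at 520 nm, at least in duplicate.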

The target in experiment [15] is T5, Metabotropic glutamate receptor 4. The experiment in a line: Agonist activity at rat mGlu4 receptor expressed in HEK293 cells assessed as IP1 accumulation by IP-One functional assay. It counts as cell-based. Summed up: as §1
Experiment [16] has as its target T3, Metabotropic glutamate receptor 5. The experiment in a line: Agonist activity at rat mGlu5 receptor expressed in HEK293 cells assessed as IP1 accumulation by IP-One functional assay. Format: cell-based.
In experiment [17] the target is T7, Excitatory amino acid transporter 3 (Homo sapiens, UniProt P43005).
T7 sequence (P43005 whole entry): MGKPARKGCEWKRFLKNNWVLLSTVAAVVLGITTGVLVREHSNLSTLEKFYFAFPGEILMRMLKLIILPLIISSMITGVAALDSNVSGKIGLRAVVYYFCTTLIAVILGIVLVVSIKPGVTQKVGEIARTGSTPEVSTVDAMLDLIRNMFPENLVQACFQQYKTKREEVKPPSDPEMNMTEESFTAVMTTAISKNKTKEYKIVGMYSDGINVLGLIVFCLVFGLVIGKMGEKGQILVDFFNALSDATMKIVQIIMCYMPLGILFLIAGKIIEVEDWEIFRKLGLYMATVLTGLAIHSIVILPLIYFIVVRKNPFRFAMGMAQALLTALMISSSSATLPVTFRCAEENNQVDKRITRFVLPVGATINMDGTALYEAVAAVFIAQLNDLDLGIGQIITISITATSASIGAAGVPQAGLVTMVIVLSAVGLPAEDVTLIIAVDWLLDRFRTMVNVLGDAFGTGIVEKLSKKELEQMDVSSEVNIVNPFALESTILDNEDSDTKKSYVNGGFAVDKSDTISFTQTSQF
Put plainly: Inhibition of human EAAT3 assessed as [3H]Asp uptake.

The next experiment deals with Glutamate NMDA receptor. Put plainly: Displacement of [3H]CGP from rat synaptosome NMDA receptor after 60 mins by microplate scintillation counter analysis. Format: protein-complex assay.
Experiment [18] addresses T8, Excitatory amino acid transporter 1 (Homo sapiens, UniProt P43003). The experiment in a line: Inhibition of human EAAT1 assessed as [3H]Asp uptake.
In experiment [19] the target is T8, Excitatory amino acid transporter 1. The experiment in a line: Substrate activity at human EAAT1 assessed as [3H]Asp uptake measured up to 300 uM.
For experiment [20], the target named is T2, Metabotropic glutamate receptor 3. Put plainly: Agonist activity at rat mGlu3 receptor by FRET based mGlu sensor assay. Summed up:
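Receptor carried an N-terminal SNAP-tag and was transfected into HEK293 cells. At 24 h, surface receptors were labelled for 1 h with 100 nM SNAP-Lumi4-Tb (donor) and 60 nM SNAP Green (acceptor), washed three times, then drug was added. Time-resolved FRET was recorded at 520 nm, at least in duplicate. EC50 ± SEM came from n = 4−6 experiments.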

In experiment [21] the target is T6, Excitatory amino acid transporter 2. Put plainly: Substrate activity at human EAAT2 assessed as [3H]Asp uptake measured up to 300 uM.
Experiment [22] is described as follows: Displacement of [3H]AMPA from rat synaptosome AMPA receptor after 30 mins by microplate scintillation counter analysis.

Sequence of Metabotropic glutamate receptor 8 (P70579 whole entry): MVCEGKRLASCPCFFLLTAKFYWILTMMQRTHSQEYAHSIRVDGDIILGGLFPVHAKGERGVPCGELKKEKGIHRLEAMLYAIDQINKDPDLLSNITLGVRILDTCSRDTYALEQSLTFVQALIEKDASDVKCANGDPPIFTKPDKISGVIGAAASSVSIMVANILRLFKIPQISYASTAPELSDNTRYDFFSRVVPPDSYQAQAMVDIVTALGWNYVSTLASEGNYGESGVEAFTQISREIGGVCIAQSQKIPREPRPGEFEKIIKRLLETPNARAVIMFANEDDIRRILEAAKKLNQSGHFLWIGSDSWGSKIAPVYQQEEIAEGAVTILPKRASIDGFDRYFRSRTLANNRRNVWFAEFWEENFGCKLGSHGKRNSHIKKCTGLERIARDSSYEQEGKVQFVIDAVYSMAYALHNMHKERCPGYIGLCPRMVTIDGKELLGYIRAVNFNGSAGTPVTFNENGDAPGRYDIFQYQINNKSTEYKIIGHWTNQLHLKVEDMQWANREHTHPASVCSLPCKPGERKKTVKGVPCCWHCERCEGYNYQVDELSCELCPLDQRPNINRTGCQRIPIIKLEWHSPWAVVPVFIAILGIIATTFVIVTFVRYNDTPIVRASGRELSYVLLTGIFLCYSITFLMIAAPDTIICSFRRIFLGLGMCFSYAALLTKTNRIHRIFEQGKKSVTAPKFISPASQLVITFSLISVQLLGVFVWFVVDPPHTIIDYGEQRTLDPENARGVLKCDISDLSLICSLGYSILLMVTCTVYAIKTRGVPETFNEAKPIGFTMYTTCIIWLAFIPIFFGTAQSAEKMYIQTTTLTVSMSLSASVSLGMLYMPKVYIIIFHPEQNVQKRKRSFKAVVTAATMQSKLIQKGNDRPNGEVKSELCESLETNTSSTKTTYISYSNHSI
T4 sequence (P31421 whole entry): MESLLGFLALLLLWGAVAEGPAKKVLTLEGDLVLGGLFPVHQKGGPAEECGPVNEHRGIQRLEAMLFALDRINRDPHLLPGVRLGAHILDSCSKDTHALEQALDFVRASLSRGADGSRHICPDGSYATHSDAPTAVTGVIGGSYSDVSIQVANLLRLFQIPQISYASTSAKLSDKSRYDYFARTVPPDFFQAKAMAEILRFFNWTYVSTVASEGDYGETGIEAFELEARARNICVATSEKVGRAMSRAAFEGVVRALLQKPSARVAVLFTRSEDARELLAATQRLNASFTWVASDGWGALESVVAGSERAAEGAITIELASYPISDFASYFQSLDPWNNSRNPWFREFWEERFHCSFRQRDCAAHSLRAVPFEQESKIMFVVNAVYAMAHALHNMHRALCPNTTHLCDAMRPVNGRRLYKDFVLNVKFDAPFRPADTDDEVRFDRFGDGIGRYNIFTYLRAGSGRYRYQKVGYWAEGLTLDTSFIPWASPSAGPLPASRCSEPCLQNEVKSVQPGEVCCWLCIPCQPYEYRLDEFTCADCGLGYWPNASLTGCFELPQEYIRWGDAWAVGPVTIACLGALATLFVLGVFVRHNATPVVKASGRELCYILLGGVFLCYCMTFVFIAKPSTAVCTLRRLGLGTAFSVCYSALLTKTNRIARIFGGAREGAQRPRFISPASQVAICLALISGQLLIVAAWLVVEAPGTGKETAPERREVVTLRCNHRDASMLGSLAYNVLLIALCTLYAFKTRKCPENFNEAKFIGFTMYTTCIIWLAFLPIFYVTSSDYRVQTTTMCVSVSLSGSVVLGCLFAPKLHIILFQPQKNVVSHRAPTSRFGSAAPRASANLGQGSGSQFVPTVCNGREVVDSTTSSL
T1 sequence (P23385 whole entry): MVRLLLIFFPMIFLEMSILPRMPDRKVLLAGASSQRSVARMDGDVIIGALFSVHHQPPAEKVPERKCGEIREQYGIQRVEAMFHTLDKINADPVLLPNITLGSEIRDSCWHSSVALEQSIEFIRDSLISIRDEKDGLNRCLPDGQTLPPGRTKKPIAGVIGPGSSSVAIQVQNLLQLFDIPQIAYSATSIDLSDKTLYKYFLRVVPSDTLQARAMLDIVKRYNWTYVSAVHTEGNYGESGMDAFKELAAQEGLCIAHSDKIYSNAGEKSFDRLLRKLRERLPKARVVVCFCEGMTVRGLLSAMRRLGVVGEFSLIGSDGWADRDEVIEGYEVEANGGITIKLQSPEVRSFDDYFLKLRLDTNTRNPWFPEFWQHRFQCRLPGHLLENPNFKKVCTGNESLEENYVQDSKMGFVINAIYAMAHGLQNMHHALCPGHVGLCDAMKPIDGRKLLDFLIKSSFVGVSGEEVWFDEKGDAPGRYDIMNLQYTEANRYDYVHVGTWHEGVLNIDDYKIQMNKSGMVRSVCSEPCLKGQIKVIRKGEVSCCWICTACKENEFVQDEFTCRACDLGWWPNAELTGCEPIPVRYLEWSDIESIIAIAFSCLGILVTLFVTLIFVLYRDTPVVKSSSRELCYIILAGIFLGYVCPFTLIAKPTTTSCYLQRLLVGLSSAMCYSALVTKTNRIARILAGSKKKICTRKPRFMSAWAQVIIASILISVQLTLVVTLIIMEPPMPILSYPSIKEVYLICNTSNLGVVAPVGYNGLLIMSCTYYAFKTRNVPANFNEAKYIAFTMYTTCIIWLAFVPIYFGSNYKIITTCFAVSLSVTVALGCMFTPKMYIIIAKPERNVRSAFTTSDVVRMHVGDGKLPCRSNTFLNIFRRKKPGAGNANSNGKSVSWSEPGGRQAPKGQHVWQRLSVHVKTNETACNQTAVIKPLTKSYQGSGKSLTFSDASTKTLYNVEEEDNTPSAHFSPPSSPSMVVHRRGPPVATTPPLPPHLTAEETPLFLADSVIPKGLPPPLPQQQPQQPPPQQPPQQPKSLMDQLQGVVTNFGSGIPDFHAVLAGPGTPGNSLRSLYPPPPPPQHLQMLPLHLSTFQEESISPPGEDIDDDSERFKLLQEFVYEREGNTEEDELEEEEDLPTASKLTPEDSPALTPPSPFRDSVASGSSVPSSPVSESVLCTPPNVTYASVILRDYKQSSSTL
T3 sequence (P31424 whole entry): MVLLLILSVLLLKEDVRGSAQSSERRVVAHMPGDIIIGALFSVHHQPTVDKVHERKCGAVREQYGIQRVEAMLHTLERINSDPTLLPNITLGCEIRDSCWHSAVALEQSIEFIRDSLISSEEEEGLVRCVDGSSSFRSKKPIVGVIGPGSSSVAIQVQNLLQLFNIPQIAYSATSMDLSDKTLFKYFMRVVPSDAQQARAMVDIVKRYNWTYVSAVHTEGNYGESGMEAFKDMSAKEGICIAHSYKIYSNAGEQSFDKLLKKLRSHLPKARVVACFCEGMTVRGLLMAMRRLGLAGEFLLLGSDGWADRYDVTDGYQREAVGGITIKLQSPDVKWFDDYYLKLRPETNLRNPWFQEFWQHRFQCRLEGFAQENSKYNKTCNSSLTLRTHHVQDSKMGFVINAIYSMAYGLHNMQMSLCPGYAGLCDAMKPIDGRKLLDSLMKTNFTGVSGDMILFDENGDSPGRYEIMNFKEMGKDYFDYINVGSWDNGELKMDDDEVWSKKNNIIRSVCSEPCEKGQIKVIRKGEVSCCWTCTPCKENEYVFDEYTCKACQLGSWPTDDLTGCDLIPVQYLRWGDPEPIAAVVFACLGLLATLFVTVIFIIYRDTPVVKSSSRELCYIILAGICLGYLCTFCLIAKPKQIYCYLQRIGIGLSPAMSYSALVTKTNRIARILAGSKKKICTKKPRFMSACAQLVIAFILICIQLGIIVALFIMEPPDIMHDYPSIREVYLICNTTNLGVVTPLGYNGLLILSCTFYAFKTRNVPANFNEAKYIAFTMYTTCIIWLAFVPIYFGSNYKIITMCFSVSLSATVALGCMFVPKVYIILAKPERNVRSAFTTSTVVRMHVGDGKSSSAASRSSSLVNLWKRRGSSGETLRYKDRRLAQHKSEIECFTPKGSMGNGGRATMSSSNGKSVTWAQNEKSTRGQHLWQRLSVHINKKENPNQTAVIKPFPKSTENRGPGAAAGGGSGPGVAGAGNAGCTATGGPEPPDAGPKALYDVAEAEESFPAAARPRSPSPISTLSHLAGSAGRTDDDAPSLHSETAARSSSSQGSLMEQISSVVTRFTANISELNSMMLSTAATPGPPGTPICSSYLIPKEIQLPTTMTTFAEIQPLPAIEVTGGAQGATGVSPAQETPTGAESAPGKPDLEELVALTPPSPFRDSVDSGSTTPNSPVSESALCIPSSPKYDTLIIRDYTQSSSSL
Sequence of Metabotropic glutamate receptor 6 (P35349 whole entry): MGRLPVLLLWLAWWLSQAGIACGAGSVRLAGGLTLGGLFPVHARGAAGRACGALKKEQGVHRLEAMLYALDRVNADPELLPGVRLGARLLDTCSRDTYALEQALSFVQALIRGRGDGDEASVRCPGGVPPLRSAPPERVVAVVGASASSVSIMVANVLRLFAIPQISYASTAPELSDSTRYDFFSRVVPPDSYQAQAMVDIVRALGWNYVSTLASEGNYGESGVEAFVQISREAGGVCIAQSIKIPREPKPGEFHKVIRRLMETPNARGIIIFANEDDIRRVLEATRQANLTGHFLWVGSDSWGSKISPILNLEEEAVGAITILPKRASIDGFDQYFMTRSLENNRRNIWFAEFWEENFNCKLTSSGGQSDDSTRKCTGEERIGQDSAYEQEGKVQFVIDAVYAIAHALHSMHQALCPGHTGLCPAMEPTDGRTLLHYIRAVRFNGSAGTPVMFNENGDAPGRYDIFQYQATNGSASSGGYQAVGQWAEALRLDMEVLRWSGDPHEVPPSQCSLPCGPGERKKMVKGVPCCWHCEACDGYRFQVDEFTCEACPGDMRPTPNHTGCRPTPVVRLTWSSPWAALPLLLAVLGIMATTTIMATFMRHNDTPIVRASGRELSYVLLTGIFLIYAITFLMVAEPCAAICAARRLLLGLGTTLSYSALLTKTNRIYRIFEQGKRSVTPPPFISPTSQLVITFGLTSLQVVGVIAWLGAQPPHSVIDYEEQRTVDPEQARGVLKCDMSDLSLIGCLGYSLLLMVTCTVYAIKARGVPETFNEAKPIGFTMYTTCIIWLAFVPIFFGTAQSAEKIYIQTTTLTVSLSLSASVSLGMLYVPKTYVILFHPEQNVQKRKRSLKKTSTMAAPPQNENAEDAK

`N#CCC[C@H](C[C@H](N)C(=O)O)C(=O)O`: the pEC50 in [1], in experiment [2], in experiment [3], in experiment [4], in experiment [5] and in experiment [6] was under 3.00 each time.
As to `COC(=O)CC[C@H](C[C@H](N)C(=O)O)C(=O)O`, the pEC50 in experiment [1], in [3], in experiment [5] and in [6] was under 3.00 in each case.
As for `N[C@@H](CCP(=O)(O)O)C(=O)O`, the pEC50 in [7] was 5.72; in [8], 3.47; in experiment [9] (hek293) it was 7.15.
Consider `N[C@@H](C[C@@]1(C(=O)O)C[C@@H]1C(=O)O)C(=O)O`, for which the pIC50 in experiment [10] is under 3.52; in experiment [12], under 4.00; in experiment [17] it was under 3.52; in experiment [18], under 3.52; in [22] it was under 4.00. Moreover, the pEC50 is under 3.00 in experiment [11]; under 3.00 in experiment [13]; under 3.00 in experiment [14]; 5.61 in experiment [15]; under 3.00 in experiment [16]; 4.75 in experiment [7]. The pEC50 is under 3.00 in [20], under 3.00 in experiment [8] and 4.68 in [9]. The same compound had a pKi at Glutamate NMDA receptor of 4.82. Further, the outcome in experiment [19] and in experiment [21] was inactive.
In the case of `N[C@@H](C[C@@H](CCC(=O)NO)C(=O)O)C(=O)O`, the pEC50 in [1], in [2], in [3], in experiment [4], in [5] and in experiment [6] was under 3.00 throughout.
`N[C@@H](CCC(=O)O)C(=O)O` [GLUTAMIC ACID]: the pEC50 was 5.02 in experiment [15]; 7.22 in experiment [2]; 5.93 in experiment [4]; 4.19 in experiment [7]; 5.47 in [20]; 4.85 in experiment [9].
Consider `CC[C@H](C[C@H](N)C(=O)O)C(=O)O`, for which the pEC50 in [1], in experiment [5] and in experiment [6] was under 3.00 each time.
Regarding `CN(O)C(=O)CC[C@H](C[C@H](N)C(=O)O)C(=O)O`, the pEC50 in [1], in [2], in experiment [3], in [4], in [5] and in [6] was under 3.00 in each case.
Turning to `CNC(=O)CC[C@H](C[C@H](N)C(=O)O)C(=O)O`, the pEC50 in [1], in experiment [3], in [5] and in experiment [6] was under 3.00 each time.
For the compound `N[C@@H](C[C@@]1(C(=O)O)C[C@H]1C(=O)O)C(=O)O`, the pIC50 in experiment [10] is under 3.52; in [12], under 4.00; in experiment [17], under 3.52; in [18] it was under 3.52; in experiment [22], under 4.00. Further, the pEC50 in [11], in experiment [13], in experiment [14], in [15], in experiment [16] and in experiment [7] was under 3.00 in each case. Also, the pEC50 in experiment [20], in experiment [8] and in experiment [9] was under 3.00 each time. The compound also had a pKi at Glutamate NMDA receptor of under 4.00. Besides, the outcome in experiment [19] and in [21] was inactive.
For `CCC[C@H](C[C@H](N)C(=O)O)C(=O)O`, the pEC50 in experiment [1], in [5] and in [6] was under 3.00 in each case.
As to `NC(=O)CC[C@H](C[C@H](N)C(=O)O)C(=O)O`, the pEC50 in [1], in experiment [3], in experiment [5] and in experiment [6] was under 3.00 throughout.
Take `N[C@@H](C[C@@H](CC(=O)O)C(=O)O)C(=O)O`: the pEC50 in experiment [1], in experiment [2], in experiment [3], in experiment [4], in experiment [5] and in experiment [6] was under 3.00 each time.
With `N[C@H](C(=O)O)C1[C@@H](C(=O)O)[C@@H]1C(=O)O` (stereo not given in full), the values for the pEC50 in [14] and in experiment [20] were 6.46 and 7.10, respectively.
On to `NCC[C@H](C[C@H](N)C(=O)O)C(=O)O`, for which the pEC50 in [1], in [2], in [3], in experiment [4], in [5] and in experiment [6] was under 3.00 each time.
As for `NCCC[C@H](C[C@H](N)C(=O)O)C(=O)O`, the pEC50 in experiment [1] was under 3.00; in experiment [2], under 3.00; in experiment [3], under 3.00; in experiment [4], under 3.00; in [5], 4.31; in experiment [6], under 3.00. The EC50 in experiment [5] (read-out: pEC50 (converted)) was 4.9 µM.
